# Only some compounds are listed: those with a hit (about 2.3% of all), similar ones and a draw of the others.
# DENV2 CPE: inhibitors of DENV2 cytopathic effect, primary screen, cell-based, plate reader, single concentration. DENV2-infected cells, cytopathic effect rescue. CPE inhibition, % at 9.99 µM. hit rate 1.7% among 350,000. AID 651640, 2012; in the data active = CPE inhibition above about 20%, passing the limit was not always enough; inconclusive = no clear call, values can overlap the other calls; tested in BHK-21 cells;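 note: 0% = median of neutral control wells and 100% = median of positive control wells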
# CFTR F508del cor: F508del CFTR correction, initial screen, CFBE line, single point; CFBE cells, YFP halide quenching; stimulated with forskolin plus potentiator P3; % fluorescence drop versus neutral controls; activity (quench increase), % at 7.58 µM; hit rate 0.36% among 350,000; AID 720511, 2013;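 active = mean added fluorescence quench of at least 8% versus neutral control, with both replicates also reaching 8%; inconclusive = only one of the mean or replicate conditions met; inactive = mean below 8% and not both replicates reaching 8%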;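 note: cells transiently co-express mutant CFTR-F508del with the halide-sensitive YFP; corrector assay measuring rescue of mutant channel to the surface after 24 h compound exposure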
# Statin myotox sup: suppressors of statin myotoxicity in C2C12 myotubes, primary screen, cell-based, single point, plate reader | C2C12 myotubes + simvastatin, ATP luminescence, 48 h; scaled: DMSO 0, geranylgeraniol control 100 | rescue of ATP level, % at 7.49 µM | hit rate 0.78% among 330,000 | AID 602340, 2012;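 active = mean ATP rescue above about 67%, or every replicate alone reaching that limit, limit read from the data, passing the limit was not always enough; inconclusive = no clear call, values can overlap the other calls; inactive = mean under the limit and some replicate under it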;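 note: myotubes were challenged with 10 µM simvastatin during compound exposure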
# PDI inh: inhibitors of human PDI, primary screen, biochemical, turbidity, single point, plate reader | PDI insulin aggregation turbidity, A650, 90 min | hit rate 0.052% among 350,000 | inhibition, % at 10 µM | Protein disulfide-isomerase (Homo sapiens), P07237 | AID 588391, 2011;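 active = mean inhibition across replicates of 30% or more, whatever share of single replicates reach that level; inconclusive = mean inhibition below 30% while every single replicate reaches 30%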
# Target sequence (P07237 whole entry, looked up): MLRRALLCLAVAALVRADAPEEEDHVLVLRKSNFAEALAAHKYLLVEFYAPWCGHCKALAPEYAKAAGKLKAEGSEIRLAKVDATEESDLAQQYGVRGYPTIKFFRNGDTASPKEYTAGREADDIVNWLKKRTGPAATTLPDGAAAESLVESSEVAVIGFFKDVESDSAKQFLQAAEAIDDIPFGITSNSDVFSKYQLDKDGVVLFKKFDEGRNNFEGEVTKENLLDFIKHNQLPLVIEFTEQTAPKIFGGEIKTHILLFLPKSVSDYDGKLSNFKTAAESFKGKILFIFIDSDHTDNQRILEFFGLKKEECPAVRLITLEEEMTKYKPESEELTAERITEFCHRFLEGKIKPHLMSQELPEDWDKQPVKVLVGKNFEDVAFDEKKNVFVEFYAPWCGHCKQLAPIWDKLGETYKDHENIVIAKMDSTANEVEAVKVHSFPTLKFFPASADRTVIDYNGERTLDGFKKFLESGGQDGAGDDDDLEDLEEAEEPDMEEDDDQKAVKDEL
# ERp5 block: inhibitors of ERp5-driven insulin aggregation, primary screen, biochemical, turbidity, absorbance 650 nm, single point. 90 min. inhibition, % at 9.99 µM. hit rate 0.05% among 350,000. AID 651711, 2012;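 active = mean replicate inhibition above about 25%, with every replicate also reaching it, limit read from the data, passing the limit was not always enough; inconclusive = only one of those two criteria met; inactive = neither criterion met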
# Cneo AK release: Cryptococcus neoformans cell lysis inducers, primary screen, AK release luminescence, single concentration. C. neoformans lysis, adenylate kinase release luminescence, 4 h; normalised: neutral wells 0, clomiphene wells 100. lysis activity, % at 15 µM. hit rate 0.2% among 360,000;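 active = mean lysis activity across replicates of at least 80%, whatever share of replicates individually reach that level; inactive = mean lysis activity below 80%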
#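 Test system: log-phase Cryptococcus neoformans yeast cells; Quantity: yeast cell density of 5 × 10^6 cells/mL; Buffer or medium: YPD; Doses: single compound concentration per well; Timing: 4 h at 37 °C static, read 1 h later; Measured by: AK luminescence; Read-out basis: lysis from increased AK signal; Control set: Clomiphene as positive control.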
# The depositor's hits bear a star; ? = inconclusive; . = no result shown.
SMILES,DENV2 CPE,CFTR F508del cor,Statin myotox sup,PDI inh,ERp5 block,Cneo AK release
C[C@@H]1CN([C@H](C)CO)C(=O)Cc2cc(NC(=O)CCC(F)(F)F)ccc2O[C@@H]1CN(C)Cc1ccc2c(c1)OCO2,.,4.6,26.5,.,.,.
C[C@H]1CN([C@@H](C)CO)C(=O)c2cc(NC(=O)Cc3ccccc3)ccc2O[C@H]1CN(C)C(=O)Nc1ccc2c(c1)OCO2,.,1.3,-1.7,.,.,-2.4
COc1cc(/C=C2\SC(=Nc3ccccc3)NC2=O)cc(Cl)c1O,6.2,4.6,-4.9,-14.3,1.4,-1.7
Cc1ccc(S(=O)(=O)N(CC(=O)NCc2ccc(F)cc2)C(=O)N2CCN(C)CC2)cc1,31.0*,-2.1,8.6,3.1,-3.7,-1.0
C[C@H](CO)N1C[C@H](C)[C@H](CN(C)Cc2ccc(C(=O)Nc3ccccc3N)cc2)OCCCC[C@H](C)Oc2ccc(NC(=O)C3CCCCC3)cc2C1=O,-5.4,0.4,.,.,10.7,.
CCOC(=O)[C@]12CCC=C1N(CCC1=CCCCC1)C(=O)[C@H](CC(=O)NCCCCc1ccccc1)C2,85.1*,-0.5,.,.,2.4,.
OC[C@@H]1[C@@H](c2ccccc2)C2(CN(Cc3ccccc3F)C2)N1Cc1ccccc1F,-11.1,10.4*,.,.,-9.7,.
O=S(=O)(Cc1ccccc1)N1CCCCN2[C@H](C1)[C@@H](c1ccc(C#Cc3ccccc3)cc1)[C@@H]2CO,-9.8,8.0*,.,.,1.2,1.5
C#CCOCCOCCOCCNc1nc(N2CCN(C(=O)CCCCCCCCCCNC(=O)[C@@H]([C@H](C)O)n3cc(C)nn3)CC2)nc(N2CCN(C(=O)CCCCCCCCCCNC(=O)[C@@H]([C@H](C)O)n3cc(C)nn3)CC2)n1,.,0.5,77.2*,12.1,0.4,0.7
O=C(NCCS(=O)(=O)NCc1ccc(F)cc1)c1ccc2c(c1)OCO2,74.9*,-4.5,4.5,-2.1,-2.8,3.1
CCSc1nnc(-c2cccnc2)n1-c1ccc(Cl)c(C)c1,-4.5,-0.5,111.2*,-4.4,0.2,-2.6
Cc1ccc(C2CC2C(=O)NNC(=S)Nc2cccc(Cl)c2)cc1 (stereo not drawn),.,.,81.3*,2.6,.,3.0
COc1ccc(CN(C)C[C@@H]2Oc3ccc(NS(=O)(=O)c4ccc(F)cc4)cc3CC(=O)N([C@H](C)CO)C[C@H]2C)cc1,19.5,-1.7,74.8*,.,-0.5,1.0
C[C@@H]1CN([C@@H](C)CO)C(=O)c2cccc(NC(=O)NC3CCCCC3)c2O[C@H]1CN(C)CC1CC1,8.6,1.9,2.2,.,1.4,5.5
COc1ccc2c3c(n(C)c2c1)[C@@H](CO)N(C(=O)Cc1ccccn1)CC31CCN(Cc2ccccn2)CC1,-0.4,-1.2,.,.,-7.3,.
COc1ccc(OC)c(S(=O)(=O)NCc2ccccc2)c1,.,.,2.0,-1.0,.,2.9
CN(C)CC(=O)Nc1ccc2c(c1)[C@H]1C[C@@H](CC(=O)NCc3cccnc3)O[C@@H](CO)[C@H]1O2,-2.7,0.1,5.8,.,20.3,19.2
CC=Cc1ccc2n(c1=O)C[C@H]1[C@H](CO)[C@@H](C(=O)N3CCc4ccccc4C3)N(C(=O)C3CCC3)[C@@H]21 (mixture of isomers),61.6*,0.1,-2.9,.,1.9,53.2
CC(C)(C)[S@](=O)N1Cc2cc(C(=O)NCCc3ccncc3)nc(-c3cccc(-c4ccccc4)c3)c2[C@@H]1CCO,14.4,-1.4,.,.,-3.9,.
O=C(CSc1nnc(-c2ccncc2)n1Cc1ccco1)Nc1nc(-c2ccccc2)cs1,.,.,97.5*,-4.8,.,0.5
CCOC(=O)C1(C)CCCN1C(=O)c1ccc(OC)c(F)c1 (stereo not drawn),-10.3,-1.0,-1.3,-1.1,1.7,1.8
CCCC#Cc1ccc2c(c1)O[C@H](CN(C)C(=O)COC)[C@H](C)CN([C@H](C)CO)S2(=O)=O,-11.7,-0.9,1.3,.,9.2,0.9
Cc1ccc2c3c(cccc13)-c1ccccc1C2=O,-3.1,-0.2,.,-4.2,8.5,2.4
C[C@@H]1CN([C@@H](C)CO)C(=O)Cc2cc(NC(=O)Cc3ccccc3)ccc2O[C@@H]1CN(C)Cc1ccccc1,-6.0,0.4,11.8,.,-5.4,0.8
COc1ccccc1N1CCN(C(=O)C(=O)N/N=C/c2cccc(O)c2)CC1,.,.,95.7*,36.1*,.,-1.3
SMILES,DENV2 CPE,CFTR F508del cor,Statin myotox sup,PDI inh,ERp5 block,Cneo AK release
CCC(=O)N1CCCCN2[C@@H](CO)[C@H](c3ccc(-c4ccc(F)cc4)cc3)[C@@H]2C1,24.6*,3.1,7.8,.,0.7,2.4
C[C@@H]1CCCCO[C@H](CN(C)C(=O)CCCN(C)C)[C@@H](C)CN([C@H](C)CO)C(=O)c2cc(NC(=O)CCC(F)(F)F)ccc2O1,.,-4.3,-9.6,.,-7.1,-0.1
C[C@@H]1CCCCO[C@@H](CN(C)S(=O)(=O)c2ccccc2)[C@@H](C)CN([C@H](C)CO)C(=O)c2cc(NC(=O)CCCCCC(=O)Nc3ccccc3N)ccc2O1,3.1,-1.7,.,.,0.4,-2.8
CO[C@@H]1CN(C)C(=O)c2cc(NC(C)=O)ccc2OC[C@H](C)N(C(=O)CC2CC2)C[C@H]1C,15.8,-0.3,-5.1,.,2.5,0.0
Cc1noc(C)c1NC(=O)Nc1ccc2c(c1)C(=O)N([C@@H](C)CO)C[C@H](C)[C@@H](CN(C)C)OCCCC[C@@H](C)O2,-9.4,-1.4,-6.4,.,-0.5,1.4
C=CCOc1ccc(CNCc2cccnc2)cc1OCC,22.4*,.,14.1,-1.4,1.8,0.8
CCOC(=O)c1nnc(-c2ccc(C)cc2)nc1Sc1ccc(Cl)cc1,.,.,109.2*,-8.5,.,-2.2
COc1ccc(S(=O)(=O)Nc2ccc3c(c2)C(=O)N([C@H](C)CO)C[C@@H](C)[C@@H](CN(C)S(=O)(=O)c2cn(C)cn2)O3)cc1,5.0,2.3,25.7,.,1.4,-1.8
COc1ccc(CN(C)C[C@@H]2OCCCC[C@H](C)Oc3ccc(NS(=O)(=O)c4ccc(C)cc4)cc3C(=O)N([C@H](C)CO)C[C@@H]2C)cc1,6.2,1.1,.,.,6.5,10.0
COc1cccc(N=Nc2c(=O)[nH]n3c(=O)cc(C)[nH]c23)c1,.,.,93.7*,8.3,.,.
Cc1cc(OCC(O)CNC(C)c2ccccc2)ccc1C(C)C (stereo not drawn),39.2*,-10.5,11.9,3.6,1.5,4.4
Cc1ccc(S(=O)(=O)N(C)C[C@H]2OCCCC[C@H](C)Oc3ccc(NS(=O)(=O)c4c(C)noc4C)cc3C(=O)N([C@@H](C)CO)C[C@H]2C)cc1,48.5*,1.2,.,.,-3.3,0.0
C[C@H]1CN([C@@H](C)CO)C(=O)Cc2cc(NC(=O)Nc3cccc4ccccc34)ccc2O[C@H]1CN(C)S(=O)(=O)c1cccs1,.,-0.1,24.2,.,.,100.9*
CC1CCCC(NC(=O)COC(=O)c2cc3ccccc3oc2=O)C1C (stereo not drawn),7.4,0.8,4.0,8.3,3.2,-3.0
COc1ccccc1N1CCN(C(=O)c2ccc(S(=O)(=O)N3CCCCCC3)cc2)CC1,.,.,126.9*,11.8,.,6.4
CCCNC(=O)N1[C@H](CO)[C@H](c2ccccc2)[C@H]1CNC(=O)C1CCCC1,-7.6,-1.4,.,.,-6.2,.
C[C@@H]1CN([C@H](C)CO)C(=O)c2ccccc2-c2ccccc2CO[C@H]1CN(C)S(=O)(=O)c1cccc(C#N)c1,-2.8,1.9,.,.,1.9,95.3*
Cc1noc(C)c1S(=O)(=O)Nc1ccc2c(c1)CC(=O)N([C@H](C)CO)C[C@H](C)[C@@H](CN(C)Cc1ccc(Cl)c(Cl)c1)O2,-0.9,2.9,133.8*,.,-1.8,1.5

# From PubChem
